pEC50: −log10 of the molar value.
How the values were obtained:
THP-1 [1] = experiment: Ratio of induction of ABCA1 gene expression in THP1 cells at 10 uM to control; format: functional, Homo sapiens
HepG2 (Homo sapiens) = experiment: Ratio of induction of SREBP1c gene expression in HepG2 cells at 10 uM to control
THP-1 [2] = experiment: Induction of cholesterol efflux in THP1 cells after 18 hrs; format: functional, cell-based; settings: Homo sapiens, THP-1, 18 h
[3] = target: T1, Oxysterols receptor LXR-beta (Homo sapiens, UniProt P55055); experiment: Agonist activity at LXRbeta LBD by HTRF cofactor peptide recruitment assay; format: functional
T1 sequence (P55055 whole entry): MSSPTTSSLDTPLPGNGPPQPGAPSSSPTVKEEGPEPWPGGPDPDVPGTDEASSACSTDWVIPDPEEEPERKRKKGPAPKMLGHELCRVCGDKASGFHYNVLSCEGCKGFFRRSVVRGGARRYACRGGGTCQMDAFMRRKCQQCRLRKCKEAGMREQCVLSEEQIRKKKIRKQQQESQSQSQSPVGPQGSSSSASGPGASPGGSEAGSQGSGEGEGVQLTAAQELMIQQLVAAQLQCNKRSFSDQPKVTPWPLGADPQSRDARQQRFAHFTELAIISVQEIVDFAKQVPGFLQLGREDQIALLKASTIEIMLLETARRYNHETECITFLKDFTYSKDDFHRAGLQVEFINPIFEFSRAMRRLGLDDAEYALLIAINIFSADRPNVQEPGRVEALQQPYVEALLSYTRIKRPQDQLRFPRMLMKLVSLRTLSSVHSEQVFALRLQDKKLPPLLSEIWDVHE

[4] = target: T2, Oxysterols receptor LXR-alpha (Homo sapiens, UniProt Q13133); experiment: Agonist activity at LXRalpha LBD by HTRF cofactor peptide recruitment assay; format: functional
T2 sequence (Q13133 whole entry): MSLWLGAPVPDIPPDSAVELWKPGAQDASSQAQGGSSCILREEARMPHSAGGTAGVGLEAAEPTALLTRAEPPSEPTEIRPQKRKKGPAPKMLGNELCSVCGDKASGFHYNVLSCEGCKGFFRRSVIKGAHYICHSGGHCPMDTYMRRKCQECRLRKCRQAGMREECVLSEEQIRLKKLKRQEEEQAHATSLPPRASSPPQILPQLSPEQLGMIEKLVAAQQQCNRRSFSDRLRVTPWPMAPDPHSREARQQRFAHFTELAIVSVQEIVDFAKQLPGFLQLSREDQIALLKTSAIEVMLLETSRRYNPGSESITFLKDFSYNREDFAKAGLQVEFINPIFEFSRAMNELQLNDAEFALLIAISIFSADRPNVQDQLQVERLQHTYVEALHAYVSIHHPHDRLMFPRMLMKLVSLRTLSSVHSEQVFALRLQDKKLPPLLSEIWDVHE

HepG2 = experiment: Ratio of induction of lipogenesis in HepG2 cells at 10 uM to control after 24 hrs; format: functional, Homo sapiens
[5] = target: T1, Oxysterols receptor LXR-beta; experiment: Activation of LXRbeta co-transfected in COS7 cells with RXRalpha by reporter transactivation assay; format: functional, cell-based, COS-7
Method in brief: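 Cells exposed to vehicle or compound for 16 h; LXR reporter activation read as luciferase activity in cell lysate. EC50 derived from means of quadruplicate samples, single experiment.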

THP-1 [6] = experiment: Ratio of induction of cholesterol efflux in THP1 cells at 10 uM to control after 18 hrs; format: functional, Homo sapiens

| SMILES | pEC50 [3] | also measured |
| --- | --- | --- |
| O=S(=O)(NC1Cc2ccc(-c3cc4ccccc4[nH]3)cc2C1)c1ccccc1 (stereo unspecified) | < 4.52 | – |
| CCOC(=O)n1c(-c2ccc3c(c2)CC(NS(=O)(=O)c2ccccc2)C3)cc2ccccc21 (stereo unspecified) | 5.80 | – |
| CC(C)CCOC(=O)n1c(-c2ccc3c(c2)CC(NS(=O)(=O)c2ccccc2)C3)cc2ccccc21 (stereo unspecified) | 5.89 | – |
| CCCCC(C)COC(=O)n1c(-c2ccc3c(c2)CC(NS(=O)(=O)c2ccccc2)C3)cc2ccccc21 (stereo unspecified) | < 4.52 | – |
| O=S(=O)(NC1Cc2ccc(-c3cc4ccccc4n3S(=O)(=O)c3ccccc3)cc2C1)c1ccccc1 (stereo unspecified) | < 4.52 | – |
| O=C(C1CCCC1)n1c(-c2ccc3c(c2)CC(NS(=O)(=O)c2ccccc2)C3)cc2ccccc21 (stereo unspecified) | 6.05 | – |
| CC(C)(C)CC(=O)n1c(-c2ccc3c(c2)CC(NS(=O)(=O)c2ccccc2)C3)cc2ccccc21 (stereo unspecified) | < 4.52 | – |
| Cn1c(-c2ccc3c(c2)CC(NS(=O)(=O)c2ccccc2)C3)cc2ccccc21 (stereo unspecified) | < 4.52 | – |
| CC(C)(C)OC(=O)Cn1c(-c2ccc3c(c2)CC(NS(=O)(=O)c2ccccc2)C3)cc2ccccc21 (stereo unspecified) | < 4.52 | – |
| O=S(=O)(NC1Cc2ccc(-c3cc4ccccc4n3CCCOCc3ccccc3)cc2C1)c1ccccc1 (stereo unspecified) | < 4.52 | – |
| O=S(=O)(NC1Cc2ccc(-c3cc4ccccc4n3CCc3ccccc3)cc2C1)c1ccccc1 (stereo unspecified) | < 5.00 | – |
| CC(C)(C)OC(=O)n1c(-c2ccc3c(c2)CC(NS(=O)(=O)c2ccccc2)C3)cc2cc(OCc3ccccc3)ccc21 (stereo unspecified) | < 4.52 | – |
| CC(C)(C)OC(=O)n1c(-c2ccc3c(c2)CC(NC(=O)c2ccccc2)C3)cc2ccccc21 (stereo unspecified) | 6.72 | – |
| COc1ccccc1C(=O)NC1Cc2ccc(-c3cc4ccccc4n3C(=O)OC(C)(C)C)cc2C1 (stereo unspecified) | 6.33 | – |
| CC(C)(C)OC(=O)n1c(-c2ccc3c(c2)CC(NC(=O)c2ccccc2O)C3)cc2ccccc21 (stereo unspecified) | 6.28 | – |
| CC(C)(C)OC(=O)n1c(-c2ccc3c(c2)CC(NC(=O)Nc2ccccc2)C3)cc2ccccc21 (stereo unspecified) | 5.82 | – |

| SMILES | pEC50 [3] | also measured |
| --- | --- | --- |
| CCS(=O)(=O)NC1Cc2ccc(-c3cc4ccccc4n3C(=O)OC(C)(C)C)cc2C1 (stereo unspecified) | 6.40 | – |
| O=C(CC1CC1)n1c(-c2ccc3c(c2)CC(NS(=O)(=O)c2ccccc2)C3)cc2ccccc21 (stereo unspecified) | 5.94 | – |
| CC(C)(C)OC(=O)n1c(-c2ccc3c(c2)CC(NS(=O)(=O)c2ccccc2)C3)cc2c(OCc3ccccc3)cccc21 (stereo unspecified) | < 4.52 | – |
| CC(C)(C)OC(=O)n1c(-c2ccc3c(c2)CC(NS(=O)(=O)c2ccccc2)C3)cc2cc(C#N)ccc21 (stereo unspecified) | 4.59 | – |
| CCCCCC(=O)n1c(-c2ccc3c(c2)CC(NS(=O)(=O)c2ccccc2)C3)cc2ccccc21 (stereo unspecified) | 5.68 | – |
| O=S(=O)(NC1Cc2ccc(-c3cc4ccccc4n3Cc3ccccc3)cc2C1)c1ccccc1 (stereo unspecified) | < 4.52 | – |
| CC(C)(C)OC(=O)n1c(-c2ccc3c(c2)CC(NS(=O)(=O)c2ccc(-c4ccon4)s2)C3)cc2ccccc21 (stereo unspecified) | 6.17 | Ratio (THP-1 [1]): 7.5; Ratio (HepG2 (Homo sapiens)): 2.1; pEC50 (THP-1 [2]): 6.23; pEC50 [4]: < 4.52; Ratio (HepG2): 1.2; pEC50 [5]: 6.47; Ratio (THP-1 [6]): 1.7 |
| COC(=O)n1c(-c2ccc3c(c2)CC(NS(=O)(=O)c2ccccc2)C3)cc2ccccc21 (stereo unspecified) | < 4.52 | – |
| CC(C)(C)OC(=O)n1c(-c2ccc3c(c2)CC(NS(=O)(=O)c2ccccc2)C3)cc2ccc(OCc3ccccc3)cc21 (stereo unspecified) | < 4.52 | – |
| COc1ccc2c(c1)cc(-c1ccc3c(c1)CC(NS(=O)(=O)c1ccccc1)C3)n2C(=O)OC(C)(C)C (stereo unspecified) | 4.55 | – |
| COc1ccc2cc(-c3ccc4c(c3)CC(NS(=O)(=O)c3ccccc3)C4)n(C(=O)OC(C)(C)C)c2c1 (stereo unspecified) | 5.80 | – |
| Cc1noc(C)c1S(=O)(=O)NC1Cc2ccc(-c3cc4ccccc4n3C(=O)OC(C)(C)C)cc2C1 (stereo unspecified) | 6.89 | – |
| COc1ccc(Cn2c(-c3ccc4c(c3)CC(NS(=O)(=O)c3ccccc3)C4)cc3ccccc32)cc1 (stereo unspecified) | < 4.52 | – |
| O=C(O)Cc1cccc(OCCCN(Cc2cccc(C(F)(F)F)c2Cl)CC(c2ccccc2)c2ccccc2)c1 | 7.46 | Ratio (THP-1 [1]): 10.7; Ratio (HepG2 (Homo sapiens)): 5.2; pEC50 (THP-1 [2]): 8.00; pEC50 [4]: 6.44; Ratio (HepG2): 2.7; Ratio (THP-1 [6]): 1.8 |
| O=S(=O)(c1ccccc1)N(CC(F)(F)F)c1ccc(C(O)(C(F)(F)F)C(F)(F)F)cc1 [T091317] | – | pEC50 (THP-1 [2]): 7.48 |

Further lines, with some results ahead:

| pEC50 [3] | SMILES | also measured |
| --- | --- | --- |
| 6.72 | CC(C)(C)OC(=O)n1c(-c2ccc3c(c2)CC(NS(=O)(=O)c2ccccc2)C3)cc2ccccc21 (stereo unspecified) | Ratio (THP-1 [1]): 8.4; Ratio (HepG2 (Homo sapiens)): 3.1; pEC50 (THP-1 [2]): 6.17; pEC50 [4]: 5.82; Ratio (HepG2): 3.1; pEC50 [5]: 7.19; Ratio (THP-1 [6]): 1.6 |
| < 4.52 | CC(C)(C)OC(=O)n1c(-c2ccc3c(c2)CC(NS(=O)(=O)c2ccccc2)C3)cc2cc(O)ccc21 (stereo unspecified) | – |
| 5.82 | CC(C)(C)OC(=O)n1c(-c2ccc3c(c2)CC(NS(=O)(=O)c2ccccc2)C3)cc2cc(F)ccc21 (stereo unspecified) | – |
| 4.74 | Cc1ccc2c(c1)cc(-c1ccc3c(c1)CC(NS(=O)(=O)c1ccccc1)C3)n2C(=O)OC(C)(C)C (stereo unspecified) | – |
| 6.17 | CC(C)(C)OC(=O)n1c(-c2ccc3c(c2)CC(NS(=O)(=O)c2ccccc2)C3)cc2ccc(O)cc21 (stereo unspecified) | – |
| 6.18 | CC(C)(C)OC(=O)n1c(-c2ccc3c(c2)C[C@H](NS(=O)(=O)c2ccccc2)C3)cc2ccccc21 | – |
| 6.89 | CC(C)(C)OC(=O)n1c(-c2ccc3c(c2)C[C@@H](NS(=O)(=O)c2ccccc2)C3)cc2ccccc21 | – |
| 5.68 | CC(C)(C)OC(=O)n1c(-c2ccc3c(c2)CC(NS(=O)(=O)c2ccc(-c4ccccc4)cc2)C3)cc2ccccc21 (stereo unspecified) | – |
| 5.94 | CC(C)(C)OC(=O)n1c(-c2ccc3c(c2)CC(NS(=O)(=O)c2ccc(Cl)cc2)C3)cc2ccccc21 (stereo unspecified) | – |
| 6.37 | Cc1ccc(S(=O)(=O)NC2Cc3ccc(-c4cc5ccccc5n4C(=O)OC(C)(C)C)cc3C2)cc1 (stereo unspecified) | – |
| 6.14 | CC(C)(C)OC(=O)n1c(-c2ccc3c(c2)CC(NS(=O)(=O)c2ccc(C(F)(F)F)cc2)C3)cc2ccccc21 (stereo unspecified) | – |
| 5.88 | Cc1cccc(S(=O)(=O)NC2Cc3ccc(-c4cc5ccccc5n4C(=O)OC(C)(C)C)cc3C2)c1 (stereo unspecified) | – |
| 6.02 | COc1cccc(S(=O)(=O)NC2Cc3ccc(-c4cc5ccccc5n4C(=O)OC(C)(C)C)cc3C2)c1 (stereo unspecified) | – |
| 6.34 | CC(C)(C)OC(=O)n1c(-c2ccc3c(c2)CC(NS(=O)(=O)c2cccc(C#N)c2)C3)cc2ccccc21 (stereo unspecified) | – |
| 6.22 | COC(=O)c1ccccc1S(=O)(=O)NC1Cc2ccc(-c3cc4ccccc4n3C(=O)OC(C)(C)C)cc2C1 (stereo unspecified) | – |
| 5.47 | CC(C)(C)OC(=O)n1c(-c2ccc3c(c2)CC(NS(=O)(=O)c2ccccc2C(=O)O)C3)cc2ccccc21 (stereo unspecified) | – |
| 6.22 | COc1ccccc1S(=O)(=O)NC1Cc2ccc(-c3cc4ccccc4n3C(=O)OC(C)(C)C)cc2C1 (stereo unspecified) | – |
| 6.10 | CC(C)(C)OC(=O)n1c(-c2ccc3c(c2)CC(NS(=O)(=O)c2ccccc2C(F)(F)F)C3)cc2ccccc21 (stereo unspecified) | – |
| 6.12 | CC(C)(C)OC(=O)n1c(-c2ccc3c(c2)CC(NS(=O)(=O)c2ccccc2Cl)C3)cc2ccccc21 (stereo unspecified) | – |
| 6.28 | CC(C)(C)OC(=O)n1c(-c2ccc3c(c2)CC(NS(=O)(=O)Cc2ccccc2)C3)cc2ccccc21 (stereo unspecified) | – |
| 5.85 | CC(C)(C)COC(=O)n1c(-c2ccc3c(c2)CC(NS(=O)(=O)c2ccccc2)C3)cc2ccccc21 (stereo unspecified) | – |
| 7.22 | CC(C)(C)OC(=O)n1c(-c2ccc3c(c2)CC(NS(=O)(=O)c2ccccc2C#N)C3)cc2ccccc21 (stereo unspecified) | – |
| 7.00 | CC(C)(C)OC(=O)n1c(-c2ccc3c(c2)CC(NS(=O)(=O)c2ccccc2F)C3)cc2ccccc21 (stereo unspecified) | – |
| 6.77 | CC(C)(C)OC(=O)n1c(-c2ccc3c(c2)CC(NC(=O)c2ccccc2F)C3)cc2ccccc21 (stereo unspecified) | – |
| < 4.52 | CC(C)(C)OC(=O)n1c(-c2ccc3c(c2)CC(NS(=O)(=O)c2ccccc2)C3)cc2c(O)cccc21 (stereo unspecified) | – |
| 5.74 | CC(C)(C)OC(=O)n1c(-c2ccc3c(c2)CC(NS(=O)(=O)c2cccc(Cl)c2)C3)cc2ccccc21 (stereo unspecified) | – |
| 6.70 | Cc1ccccc1S(=O)(=O)NC1Cc2ccc(-c3cc4ccccc4n3C(=O)OC(C)(C)C)cc2C1 (stereo unspecified) | – |
| 6.52 | Cc1ccc2cc(-c3ccc4c(c3)CC(NS(=O)(=O)c3ccccc3)C4)n(C(=O)OC(C)(C)C)c2c1 (stereo unspecified) | – |
| 6.19 | CCc1ccc(S(=O)(=O)NC2Cc3ccc(-c4cc5ccccc5n4C(=O)OC(C)(C)C)cc3C2)cc1 (stereo unspecified) | – |
| 6.68 | CC(C)(C)OC(=O)n1c(-c2ccc3c(c2)CC(NS(C)(=O)=O)C3)cc2ccccc21 (stereo unspecified) | – |

— ChEMBL document CHEMBL1139922, “Discovery and structure-activity relationship studies of indole derivatives as liver X receptor (LXR) agonists” (Bioorg Med Chem Lett, 2007)
